ChEMBL document CHEMBL3352570, “ST7612AA1, a thioacetate-ω(γ-lactam carboxamide) derivative selected from a novel generation of oral HDAC inhibitors” (J Med Chem, 2014)
One block for each compound: values may come before it. Activity calls are given as the source filed them. No cut-off for these calls is given here.

Tests used:
NCI-H460 = assay: Cytotoxicity against human NCI-H460 cells after 24 hrs by SRB assay; type: functional, cell-based; details: NCI-H460, 24 h
Summary of the method: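 NCI-H460 cells were grown in RPMI-1640 with L-glutamine, 10% heat-inactivated FCS and 50 μg/mL gentamicin. Cells were seeded at about 10% confluence and allowed to recover for 24 h. They were exposed to varying concentrations for 24 h, washed, then cultured a further 48 h. Surviving cells were measured by SRB. IC50 is the 50% reduction in cell number versus vehicle, from dose–response curve fitting; means of at least three experiments.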

[1] = Cytotoxicity against human HCT116 cells after 24 hrs by SRB assay; type: functional, cell-based; details: HCT-116, 24 h
Summary of the method: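 HCT116 cells were cultured in McCoy's 5A with L-glutamine, 10% heat-inactivated FCS and 50 μg/mL gentamicin. After seeding at about 10% confluence and a 24 h recovery, they received drug for 24 h. Drug was washed out and cells were incubated 48 h more before SRB staining. IC50 is the 50% cell-number reduction versus vehicle, from fitted dose–response curves; means of at least two experiments.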

Histone deacetylase [2] = assay: Inhibition of HDAC-mediated tubulin deacetylation in human NCI-H460 cells after 3 hrs by Western blot analysis; type: cell-based
Summary of the method: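 Cells (NCI-H460) were treated for 3 h with graded concentrations. The cytoplasmic fraction was collected after HNB/1% NP-40 lysis and centrifugation of nuclei at 2000g. This fraction was resolved by SDS-PAGE and probed for acetylated α-tubulin against α-tubulin and β-actin. Bands were detected by ECL and quantified by densitometry after normalization; IC50 fitted; means of at least two experiments.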

Histone deacetylase [3] = assay: Inhibition of HDAC-mediated histone H4 deacetylation in human NCI-H460 cells after 3 hrs by Western blot analysis; type: cell-based
Summary of the method: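 NCI-H460 cells were plated the day before and treated 3 h across a dose range. Cells were washed with DPBS containing 5 mM NaB and lysed in HNB buffer with 1% NP-40. Histones were acid-extracted from nuclei with 0.4 equiv/L H2SO4 and precipitated with acetone. Blots were probed for acetyl-H4 against total H4. Read-out was ECL and densitometry after normalization; IC50 fitted; means of at least two experiments.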

[4] = Half life in human hepatocytes at 5 uM by LCMS/MS analysis; type: ADME, cell-based, Hepatocyte
Summary of the method: (§1)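 Incubation in human hepatocytes. […] Values are means of at least three experiments.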

[5] = Intrinsic clearance in human hepatocytes assessed per million cells at 5 uM by LCMS/MS analysis; type: ADME, cell-based, Hepatocyte; details: read-out: CLH; summary of the method: as §1
[6] = Efflux ratio of permeability from apical to basolateral side to basolateral to apical side of human Caco2 cells; type: ADME, cell-based; details: caco-2
Summary of the method: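 Caco-2 monolayers; the efflux ratio is flux in the apical-to-basolateral direction over flux in the basolateral-to-apical direction. Means of at least three experiments.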

[7] = Efflux ratio of permeability from apical to basolateral side to basolateral to apical side of human Caco2 cells in presence of digoxin; type: ADME, cell-based; details: caco-2
Summary of the method: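 Caco-2 AB/BA flux ratio measured with digoxin coincubated with test and reference compounds. Means of at least three experiments.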

[8] = Antitumor activity against human HCT116 cells xenografted in athymic nude mouse assessed as tumor volume inhibition at 60 mg/kg, po qd for 5 days a week for 3 weeks; type: functional; details: HCT-116
Summary of the method: (§2)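 Female athymic nude mice, 5–6 weeks old, were inoculated sc in the right flank with 5 × 10⁶ exponentially growing tumor cells per 100 μL. Oral dosing once daily began 3 days after tumor injection, in Solutol HS15 diluted 1/20 in water. Tumor volume inhibition was calculated as TVI% = 100 − [(mean TV treated/mean TV control) × 100].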

A2780 = assay: Antitumor activity against human A2780 cells xenografted in athymic nude mouse assessed as tumor volume inhibition at 60 mg/kg, po qd for 5 days a week for 3 weeks; type: functional; details: in the assay text read “for 2 weeks” for “for 3 weeks”; summary of the method: as §2
Mus musculus [9] = assay: Toxicity in human HCT116 cells xenografted athymic nude mouse assessed as body weight loss at 60 mg/kg, po qd for 5 days a week for 3 weeks; type: organism-based, HCT-116; parameters: dose 60 mg/kg, route oral; details: in vivo
Summary of the method: (§3)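 Nude mice (female, athymic, 5–6 weeks) carried sc right-flank xenografts of 5 × 10⁶ cells per 100 μL. Oral treatment once daily started 3 days after inoculation.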

Mus musculus [10] = assay: Toxicity in human A2780 cells xenografted athymic nude mouse assessed as body weight loss at 60 mg/kg, po qd for 5 days a week for 3 weeks; type: organism-based; parameters: dose 60 mg/kg, route oral; details: in vivo, in the assay text read “for 2 weeks” for “for 3 weeks”; summary of the method: as §3
[11] = Solubility of the compound in Solutol HS15
Histone deacetylase 1 = Histone deacetylase 1 (Homo sapiens, UniProt Q13547); assay: Inhibition of HDAC1 (unknown origin) using fluorogenic tetrapeptide RHKK(Ac) substrate by fluorescence assay
Histone deacetylase 3 = Histone deacetylase 3 (Homo sapiens, UniProt O15379); assay: Inhibition of HDAC3 (unknown origin) using fluorogenic tetrapeptide RHKK(Ac) substrate by fluorescence assay
[12] = biological target: T1, Polyamine deacetylase HDAC10 (Homo sapiens, UniProt Q969S8); assay: Inhibition of HDAC10 (unknown origin) using fluorogenic tetrapeptide RHKK(Ac) substrate by fluorescence assay
T1 sequence (Q969S8 whole entry): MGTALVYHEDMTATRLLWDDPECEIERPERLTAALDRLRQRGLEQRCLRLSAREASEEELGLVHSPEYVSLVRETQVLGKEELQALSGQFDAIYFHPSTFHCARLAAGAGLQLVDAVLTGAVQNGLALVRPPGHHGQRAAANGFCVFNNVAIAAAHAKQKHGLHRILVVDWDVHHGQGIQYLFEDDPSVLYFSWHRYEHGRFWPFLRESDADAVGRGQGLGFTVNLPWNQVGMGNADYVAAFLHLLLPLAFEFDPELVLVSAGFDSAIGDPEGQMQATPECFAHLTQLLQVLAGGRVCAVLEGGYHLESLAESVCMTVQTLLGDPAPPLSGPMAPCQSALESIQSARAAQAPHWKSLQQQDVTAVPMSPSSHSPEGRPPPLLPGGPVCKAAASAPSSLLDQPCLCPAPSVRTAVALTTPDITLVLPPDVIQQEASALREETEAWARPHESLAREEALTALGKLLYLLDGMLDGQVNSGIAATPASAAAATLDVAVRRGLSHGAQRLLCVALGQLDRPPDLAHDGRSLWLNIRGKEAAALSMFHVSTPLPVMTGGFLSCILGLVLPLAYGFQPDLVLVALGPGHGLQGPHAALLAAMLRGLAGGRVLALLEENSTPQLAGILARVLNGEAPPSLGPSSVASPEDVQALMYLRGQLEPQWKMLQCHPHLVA

Histone deacetylase 11 = biological target: T2, Histone deacetylase 11 (Homo sapiens, UniProt Q96DB2); assay: Inhibition of HDAC11 (unknown origin) using fluorogenic tetrapeptide RHKK(Ac) substrate by fluorescence assay
T2 sequence (Q96DB2 whole entry): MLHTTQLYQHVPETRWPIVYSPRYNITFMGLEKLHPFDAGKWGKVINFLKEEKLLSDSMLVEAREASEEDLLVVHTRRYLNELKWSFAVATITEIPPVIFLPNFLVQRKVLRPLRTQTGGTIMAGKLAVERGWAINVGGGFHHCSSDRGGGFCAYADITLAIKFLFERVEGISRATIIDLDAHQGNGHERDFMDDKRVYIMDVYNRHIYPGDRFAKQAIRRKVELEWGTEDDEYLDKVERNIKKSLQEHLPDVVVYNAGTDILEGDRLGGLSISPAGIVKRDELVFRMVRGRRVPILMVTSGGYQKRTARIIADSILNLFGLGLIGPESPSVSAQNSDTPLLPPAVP

Histone deacetylase 2 = Histone deacetylase 2 (Homo sapiens, UniProt Q92769); assay: Inhibition of HDAC2 (unknown origin) using fluorogenic tetrapeptide RHKK(Ac) substrate at <50 uM by fluorescence assay
Summary of the method: (§4)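 Fluorogenic assay with the tetrapeptide RHKK(Ac) substrate (p53 residues 379–382) at 50 μM.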

[13] = biological target: T3, Histone deacetylase 8 (Homo sapiens) (UniProt Q9BY41); assay: Inhibition of HDAC8 (unknown origin) using fluorogenic tetrapeptide RHK(Ac)K(Ac) substrate at <50 uM by fluorescence assay
T3 sequence (whole entry): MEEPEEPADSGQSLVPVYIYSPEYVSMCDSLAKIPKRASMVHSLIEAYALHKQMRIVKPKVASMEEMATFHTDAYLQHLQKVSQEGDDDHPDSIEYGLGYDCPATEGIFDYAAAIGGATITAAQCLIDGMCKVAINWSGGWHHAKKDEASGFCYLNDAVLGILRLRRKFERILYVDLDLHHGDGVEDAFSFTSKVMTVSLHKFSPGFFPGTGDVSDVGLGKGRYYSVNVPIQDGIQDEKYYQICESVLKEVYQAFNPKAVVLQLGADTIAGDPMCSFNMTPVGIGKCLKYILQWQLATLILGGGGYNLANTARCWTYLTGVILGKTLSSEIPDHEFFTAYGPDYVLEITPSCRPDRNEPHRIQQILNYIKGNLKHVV
Summary of the method: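 The HDAC8 assay used the diacetylated fluorogenic substrate RHK(Ac)K(Ac) at 50 μM.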

[14] = biological target: T4, Protein deacetylase HDAC6 (Homo sapiens) (UniProt Q9UBN7); assay: Inhibition of HDAC6 (unknown origin) using fluorogenic tetrapeptide RHKK(Ac) substrate at <50 uM by fluorescence assay; summary of the method: as §4
T4 sequence (whole entry): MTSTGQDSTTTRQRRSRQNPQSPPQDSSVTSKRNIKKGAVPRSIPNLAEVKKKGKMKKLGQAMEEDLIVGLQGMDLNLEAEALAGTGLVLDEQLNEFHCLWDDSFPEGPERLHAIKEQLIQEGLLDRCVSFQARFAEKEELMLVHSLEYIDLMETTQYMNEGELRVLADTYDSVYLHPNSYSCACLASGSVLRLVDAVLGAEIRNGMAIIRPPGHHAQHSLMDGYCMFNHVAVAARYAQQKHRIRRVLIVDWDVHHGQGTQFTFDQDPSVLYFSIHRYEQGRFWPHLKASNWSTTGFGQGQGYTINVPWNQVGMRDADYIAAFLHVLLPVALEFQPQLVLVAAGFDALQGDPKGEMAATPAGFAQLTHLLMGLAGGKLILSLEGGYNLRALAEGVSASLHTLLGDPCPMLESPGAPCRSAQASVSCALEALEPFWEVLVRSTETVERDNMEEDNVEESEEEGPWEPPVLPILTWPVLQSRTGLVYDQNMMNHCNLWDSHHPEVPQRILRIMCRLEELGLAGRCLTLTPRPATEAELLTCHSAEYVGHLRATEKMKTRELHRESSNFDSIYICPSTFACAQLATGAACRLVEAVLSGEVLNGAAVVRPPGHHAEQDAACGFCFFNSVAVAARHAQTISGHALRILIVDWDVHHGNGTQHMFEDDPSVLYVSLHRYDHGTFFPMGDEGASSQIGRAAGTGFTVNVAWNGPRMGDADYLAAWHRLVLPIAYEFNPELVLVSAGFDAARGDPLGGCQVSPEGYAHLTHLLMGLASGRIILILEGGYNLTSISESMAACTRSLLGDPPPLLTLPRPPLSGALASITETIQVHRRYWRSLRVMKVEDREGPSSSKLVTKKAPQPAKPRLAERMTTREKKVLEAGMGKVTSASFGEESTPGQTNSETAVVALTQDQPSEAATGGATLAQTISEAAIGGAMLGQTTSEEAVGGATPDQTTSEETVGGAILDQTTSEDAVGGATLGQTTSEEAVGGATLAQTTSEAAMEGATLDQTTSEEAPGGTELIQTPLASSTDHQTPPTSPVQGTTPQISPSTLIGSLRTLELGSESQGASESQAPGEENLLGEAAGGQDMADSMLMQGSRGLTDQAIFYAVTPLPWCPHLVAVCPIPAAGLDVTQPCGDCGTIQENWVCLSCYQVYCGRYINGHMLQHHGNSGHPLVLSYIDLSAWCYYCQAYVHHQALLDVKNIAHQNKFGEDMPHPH

Mus musculus [15] = assay: Toxicity in human A2780 cells xenografted athymic nude mouse assessed as body weight loss at 100 mg/kg, po qd for 5 days a week for 2 weeks; type: organism-based; parameters: dose 100 mg/kg, route oral; details: in vivo; summary of the method: as §3
[16] = Stability of the compound in aqueous solution at pH 7.4 after 24 hrs; type: physicochemical; details: buffer, pH 7.4, 24 h
Summary of the method: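 Stability in aqueous solution at pH 7.4 over 24 h.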

[17] = Stability of the compound in aqueous solution at pH 1.2 after 3 hrs; details: buffer, pH 1.2, 3 h

Sequence of Histone deacetylase 2 (Q92769 whole entry, the tested form may be a part): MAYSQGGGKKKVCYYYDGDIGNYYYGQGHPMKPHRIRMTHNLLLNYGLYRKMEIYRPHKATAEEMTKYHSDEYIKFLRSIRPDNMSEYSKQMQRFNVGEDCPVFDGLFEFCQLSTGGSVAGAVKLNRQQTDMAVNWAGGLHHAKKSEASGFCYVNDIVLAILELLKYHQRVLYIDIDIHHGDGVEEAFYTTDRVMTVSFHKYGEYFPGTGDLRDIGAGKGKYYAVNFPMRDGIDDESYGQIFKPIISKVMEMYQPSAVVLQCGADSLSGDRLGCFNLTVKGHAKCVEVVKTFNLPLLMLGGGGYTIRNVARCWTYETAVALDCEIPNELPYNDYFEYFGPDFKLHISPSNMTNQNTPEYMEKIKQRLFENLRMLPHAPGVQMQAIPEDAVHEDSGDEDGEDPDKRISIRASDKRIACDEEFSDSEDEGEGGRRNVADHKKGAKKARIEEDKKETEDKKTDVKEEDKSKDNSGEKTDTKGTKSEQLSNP
Sequence of Histone deacetylase 1 (Q13547 whole entry): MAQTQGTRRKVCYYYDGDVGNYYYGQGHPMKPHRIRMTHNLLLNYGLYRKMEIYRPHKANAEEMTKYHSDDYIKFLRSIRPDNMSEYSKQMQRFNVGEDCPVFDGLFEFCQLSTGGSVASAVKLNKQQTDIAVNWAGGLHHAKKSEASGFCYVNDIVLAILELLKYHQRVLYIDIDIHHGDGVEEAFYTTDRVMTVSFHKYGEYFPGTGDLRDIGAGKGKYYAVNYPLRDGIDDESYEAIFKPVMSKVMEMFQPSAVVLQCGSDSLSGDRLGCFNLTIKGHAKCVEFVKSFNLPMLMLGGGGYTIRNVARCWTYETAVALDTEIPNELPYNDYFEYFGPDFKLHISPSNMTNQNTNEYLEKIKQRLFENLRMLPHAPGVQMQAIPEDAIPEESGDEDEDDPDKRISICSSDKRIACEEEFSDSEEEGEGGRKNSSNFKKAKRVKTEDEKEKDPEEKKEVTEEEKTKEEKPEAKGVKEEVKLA
Sequence of Histone deacetylase 3 (O15379 whole entry): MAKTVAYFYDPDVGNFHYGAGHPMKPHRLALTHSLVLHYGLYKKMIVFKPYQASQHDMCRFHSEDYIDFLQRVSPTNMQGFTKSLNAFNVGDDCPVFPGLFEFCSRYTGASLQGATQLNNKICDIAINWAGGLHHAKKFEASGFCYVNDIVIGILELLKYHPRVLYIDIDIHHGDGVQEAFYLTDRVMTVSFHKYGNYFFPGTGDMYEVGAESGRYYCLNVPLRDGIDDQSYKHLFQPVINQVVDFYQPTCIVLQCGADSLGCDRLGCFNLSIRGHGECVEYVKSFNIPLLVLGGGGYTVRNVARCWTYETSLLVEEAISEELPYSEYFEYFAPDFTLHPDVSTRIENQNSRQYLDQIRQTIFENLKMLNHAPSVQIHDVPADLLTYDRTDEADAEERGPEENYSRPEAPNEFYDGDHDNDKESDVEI

IC50 (Histone deacetylase [2]): 200 nM
IC50 (Histone deacetylase [3]): 5 nM
half-life at 5 µM [4]: 2.7 min
hepatocyte CLint at 5 µM [5]: 252 µL/min/1e6 cells
Ratio [6]: 6.9
Ratio [7]: 4.2
solubility [11]: > 10000 µg/mL
SMILES: CC(=O)SCCCCC[C@H](NC(=O)[C@H]1CCC(=O)N1)C(=O)Nc1ccccc1
IC50 (NCI-H460): 70 nM
IC50 [1]: 75 nM
inhibition in vivo at 60 mg/kg [8]: 62%
inhibition in vivo at 60 mg/kg (A2780): 89%
Activity (Mus musculus [9]): 1%
Activity (Mus musculus [10]): 7%

IC50 (Histone deacetylase 1): 1750 nM
IC50 (Histone deacetylase 3): 35800 nM
IC50 [12]: 2930 nM
IC50 (Histone deacetylase 11): 949 nM
inhibition (Histone deacetylase 2): inactive
inhibition [13]: inactive
inhibition [14]: inactive
SMILES: O=C(CCCCCCS)N1CCc2ccccc2C1

half-life at 5 µM [4]: 47.5 min
hepatocyte CLint at 5 µM [5]: 14.7 µL/min/1e6 cells
Stability [16]: Stable
Stability [17]: Stable
SMILES: O=C(CCCCCCC(=O)Nc1ccccc1)NO [VORINOSTAT]
Activity (Mus musculus [15]): 4%
